Measured values published in ChEMBL document CHEMBL4041530, “Development of spiroguanidine-derived α7 neuronal nicotinic receptor partial agonists” (Bioorg Med Chem Lett, 2017).

Key:
[1] = organism: Homo sapiens; test: Selectivity ratio of IC50 for 5-HT3A receptor (unknown origin) to EC50 for alpha7 nAChR (unknown origin) expressed in HEK293 cells; format: cell-based
Method in brief: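 Selectivity ratio calculated as 5-HT3A IC50 (FLIPR Ca2+ antagonist assay) divided by α7 EC50 (FLIPR Ca2+ agonist assay).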

[2] = target: Neuronal acetylcholine receptor subunit alpha-7 (Homo sapiens, UniProt P36544); test: Agonist activity at alpha7 nAChR (unknown origin) expressed in HEK293 cells assessed as increase in calcium influx by Fluo-4-AM dye based FLIPR assay; format: cell-based
Chain of Neuronal acetylcholine receptor subunit alpha-7 (Homo sapiens, UniProt P36544) (P36544 whole entry): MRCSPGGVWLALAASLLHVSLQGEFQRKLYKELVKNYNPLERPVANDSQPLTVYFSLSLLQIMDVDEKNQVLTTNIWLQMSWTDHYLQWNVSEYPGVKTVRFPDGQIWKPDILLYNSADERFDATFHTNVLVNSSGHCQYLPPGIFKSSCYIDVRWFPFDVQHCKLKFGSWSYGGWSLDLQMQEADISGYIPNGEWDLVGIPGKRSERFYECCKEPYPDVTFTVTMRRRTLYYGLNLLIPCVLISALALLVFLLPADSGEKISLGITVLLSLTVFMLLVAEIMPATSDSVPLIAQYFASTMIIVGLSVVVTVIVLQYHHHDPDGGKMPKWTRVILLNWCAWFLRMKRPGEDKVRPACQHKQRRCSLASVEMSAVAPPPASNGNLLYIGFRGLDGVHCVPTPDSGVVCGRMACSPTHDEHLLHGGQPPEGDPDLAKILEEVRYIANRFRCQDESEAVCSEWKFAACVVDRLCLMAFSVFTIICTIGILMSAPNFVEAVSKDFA
Method in brief: (§1)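 Ca2+-based fluorescence imaging plate reader screen, run as two assays: α7 nAChR agonism and 5-HT3A receptor antagonism. Number of determinations recorded per value.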

[3] = target: T1, 5-hydroxytryptamine receptor 3A (Homo sapiens, UniProt P46098); test: Antagonist activity at 5-HT3A receptor (unknown origin) assessed as decrease in calcium influx by Fluo-4-AM dye based FLIPR assay; method in brief: as §1
T1 sequence (P46098 whole entry): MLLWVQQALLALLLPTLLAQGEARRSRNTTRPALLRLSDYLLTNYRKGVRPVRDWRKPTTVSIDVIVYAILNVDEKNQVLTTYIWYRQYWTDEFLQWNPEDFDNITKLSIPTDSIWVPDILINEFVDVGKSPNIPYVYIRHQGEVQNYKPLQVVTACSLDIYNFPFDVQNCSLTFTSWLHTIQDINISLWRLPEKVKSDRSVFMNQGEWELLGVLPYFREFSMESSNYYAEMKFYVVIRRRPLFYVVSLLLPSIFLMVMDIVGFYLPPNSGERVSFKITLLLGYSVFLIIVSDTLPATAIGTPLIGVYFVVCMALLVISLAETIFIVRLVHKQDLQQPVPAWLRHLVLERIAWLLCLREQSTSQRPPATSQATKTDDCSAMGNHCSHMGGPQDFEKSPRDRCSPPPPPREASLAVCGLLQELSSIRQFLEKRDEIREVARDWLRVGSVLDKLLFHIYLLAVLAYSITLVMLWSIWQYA

[4] = target: Neuronal acetylcholine receptor subunit alpha-7 (Rattus norvegicus) (UniProt Q05941); test: Agonist activity at rat alpha7 nAChR expressed in HEK293 cells co-expressing human RIC-3 assessed as maximum peak current at 10 uM at holding potential of -90 mV by whole-cell voltage clamp electrophysiology method relative to acetylcholine; format: cell-based
Chain of Neuronal acetylcholine receptor subunit alpha-7 (Rattus norvegicus) (Q05941 whole entry): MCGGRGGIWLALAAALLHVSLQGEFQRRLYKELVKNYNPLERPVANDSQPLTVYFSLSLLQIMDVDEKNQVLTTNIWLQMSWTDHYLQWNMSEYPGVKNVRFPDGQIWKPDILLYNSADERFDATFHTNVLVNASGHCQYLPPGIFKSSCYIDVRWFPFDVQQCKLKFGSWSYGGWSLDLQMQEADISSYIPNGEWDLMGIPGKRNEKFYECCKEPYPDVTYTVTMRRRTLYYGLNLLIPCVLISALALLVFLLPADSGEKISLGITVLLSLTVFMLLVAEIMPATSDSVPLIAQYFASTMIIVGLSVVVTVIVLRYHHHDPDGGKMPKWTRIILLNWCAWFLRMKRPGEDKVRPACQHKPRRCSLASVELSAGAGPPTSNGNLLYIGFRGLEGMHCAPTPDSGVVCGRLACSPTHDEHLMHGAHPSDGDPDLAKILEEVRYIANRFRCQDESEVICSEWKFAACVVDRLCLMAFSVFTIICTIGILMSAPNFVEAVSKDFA
Method in brief: (§2)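 Concentration-response patch-clamp electrophysiology in HEK-293 cells expressing rat α7 nAChR. EC50 is taken from response area. Efficacy is given as Ymax from both area and peak response.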

[5] = target: Neuronal acetylcholine receptor subunit alpha-7 (Rattus norvegicus) (UniProt Q05941); test: Agonist activity at rat alpha7 nAChR expressed in HEK293 cells co-expressing human RIC-3 assessed as area under current curve at 10 uM at holding potential of -90 mV by whole-cell voltage clamp electrophysiology method relative to acetylcholine; format: cell-based; method in brief: as §2
[6] = target: Neuronal acetylcholine receptor subunit alpha-7 (Rattus norvegicus, UniProt Q05941); test: Agonist activity at rat alpha7 nAChR expressed in HEK293 cells co-expressing human RIC-3 assessed as area under current curve at holding potential of -90 mV by whole-cell voltage clamp electrophysiology method; format: cell-based; method in brief: as §2
Chain of Neuronal acetylcholine receptor subunit alpha-7 (Rattus norvegicus, UniProt Q05941) (Q05941 whole entry): as above

[7] = test system: Rattus norvegicus; test: In vivo agonist activity at alpha7 nAChR in Wistar rat assessed as induction of c-fos gene expression in medial prefrontal cortex at 10 mg/kg, sc after 2 hrs by qPCR method relative to control; format: functional
Method in brief: (§3)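 Rats dosed sc at 0.3–10 mg/kg, or with vehicle at 2 mL/kg sc. Medial prefrontal cortex was assayed for c-fos and Arc expression, normalized to vehicle, with β2-microglobulin as the endogenous control. Data are mean ± SEM, N = 8. Dunnett's multiple comparison test against vehicle gave adjusted p values.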

[8] = test system: Rattus norvegicus; test: Effect on beta2-microglobulin gene expression in Wistar rat medial prefrontal cortex at 10 mg/kg, sc after 2 hrs by qPCR method; format: ADME, organism-based; conditions: in vivo; method in brief: as §3
[9] = test system: Rattus norvegicus; test: In vivo agonist activity at alpha7 nAChR in Wistar rat assessed as induction of Arc gene expression in medial prefrontal cortex at 10 mg/kg, sc after 2 hrs by qPCR method relative to control; format: functional; method in brief: as §3
[10] = Drug uptake in Wistar rat brain at 0.3 mg/kg, sc after 2 hrs; format: ADME, organism-based; conditions: read-out: Drug uptake
[11] = Ratio of drug uptake in Wistar rat brain to plasma at 10 mg/kg, sc after 2 hrs; format: ADME, organism-based; conditions: read-out: BPR
Method in brief: (§4)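 Plasma concentration and brain/plasma ratio measured at 3 and 10 mg/kg sc, in the same rats used for the prefrontal c-fos/Arc expression study.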

[12] = test system: Rattus norvegicus; test: In vivo agonist activity at alpha7 nAChR in Wistar rat assessed as induction of Arc gene expression in medial prefrontal cortex at 0.3 mg/kg, sc after 2 hrs by qPCR method relative to control; format: functional
Method in brief: (§5)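 Rats dosed sc (0.3–10 mg/kg; vehicle 2 mL/kg sc) and c-fos and Arc expression measured in medial prefrontal cortex. Values are normalized to vehicle, mean ± SEM, N = 8. Comparison with vehicle by Dunnett's multiple comparison test (adjusted p). β2-microglobulin served as endogenous control. Plasma and brain/plasma levels were sampled at 3 and 10 mg/kg.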

[13] = Plasma concentration in Wistar rat at 10 mg/kg, sc after 2 hrs; format: ADME, organism-based; method in brief: as §4
[14] = Plasma concentration in Wistar rat at 1 mg/kg, sc after 2 hrs; format: ADME, organism-based
[15] = test system: Rattus norvegicus; test: In vivo agonist activity at alpha7 nAChR in Wistar rat assessed as induction of c-fos gene expression in medial prefrontal cortex at 1 mg/kg, sc after 2 hrs by qPCR method relative to control; format: functional; method in brief: as §5
[16] = Drug uptake in Wistar rat brain at 3 mg/kg, sc after 2 hrs; format: ADME, organism-based; conditions: read-out: Drug uptake
[17] = target: Neuronal acetylcholine receptor subunit alpha-7 (Rattus norvegicus) (UniProt Q05941); test: Displacement of [125I]Tyr54-alpha-Bungarotoxin from rat alpha7 nAChR expressed in HEK293 cell membranes co-expressing human RIC-3 after 2 hrs by gamma counting method
[18] = Ratio of drug uptake in Wistar rat brain to plasma at 0.3 mg/kg, sc after 2 hrs; format: ADME, organism-based; conditions: read-out: BPR
[19] = test system: Rattus norvegicus; test: In vivo agonist activity at alpha7 nAChR in Wistar rat assessed as induction of Arc gene expression in medial prefrontal cortex at 1 mg/kg, sc after 2 hrs by qPCR method relative to control; format: functional; method in brief: as §5
[20] = test system: Rattus norvegicus; test: In vivo agonist activity at alpha7 nAChR in Wistar rat assessed as induction of c-fos gene expression in medial prefrontal cortex at 0.3 mg/kg, sc after 2 hrs by qPCR method relative to control; format: functional; method in brief: as §5
[21] = Drug uptake in Wistar rat brain at 10 mg/kg, sc after 2 hrs; format: ADME, organism-based; conditions: read-out: Drug uptake
[22] = Plasma concentration in Wistar rat at 3 mg/kg, sc after 2 hrs; format: ADME, organism-based; method in brief: as §4
[23] = Ratio of drug uptake in Wistar rat brain to plasma at 1 mg/kg, sc after 2 hrs; format: ADME, organism-based; conditions: read-out: BPR
[24] = test system: Rattus norvegicus; test: In vivo agonist activity at alpha7 nAChR in Wistar rat assessed as induction of c-fos gene expression in medial prefrontal cortex at 3 mg/kg, sc after 2 hrs by qPCR method relative to control; format: functional; method in brief: as §5
[25] = Plasma concentration in Wistar rat at 0.3 mg/kg, sc after 2 hrs; format: ADME, organism-based
[26] = Ratio of drug uptake in Wistar rat brain to plasma at 3 mg/kg, sc after 2 hrs; format: ADME, organism-based; conditions: read-out: BPR; method in brief: as §4
[27] = Drug uptake in Wistar rat brain at 1 mg/kg, sc after 2 hrs; format: ADME, organism-based; conditions: read-out: Drug uptake
[28] = test system: Rattus norvegicus; test: Effect on beta2-microglobulin gene expression in Wistar rat medial prefrontal cortex at 0.3 to 10 mg/kg, sc after 2 hrs by qPCR method; format: ADME, organism-based; conditions: in vivo; method in brief: as §3
[29] = test system: Rattus norvegicus; test: In vivo agonist activity at alpha7 nAChR in Wistar rat assessed as induction of Arc gene expression in medial prefrontal cortex at 3 mg/kg, sc after 2 hrs by qPCR method relative to control; format: functional; method in brief: as §5

c1cn(-c2cc(NC3=NCC4(CN5CCC4CC5)N3)ncn2)cn1 (racemic)
Ratio IC50/EC50 [1]: 460
EC50 [2]: 140 nM
IC50 [3]: 6400 nM

COc1cc(NC2=NCC3(CN4CCC3CC4)N2)ncn1 (racemic)
Ratio IC50/EC50 [1]: > 77
EC50 [2]: 1300 nM
IC50 [3]: > 100000 nM

Clc1ccc2nc(NC3=NCC4(CN5CCC4CC5)N3)sc2c1 (racemic)
Emax [4]: 5%
Ratio IC50/EC50 [1]: 120
EC50 [2]: 150 nM
Emax [5]: 33%
EC50 [6]: 1200 nM
IC50 [3]: 18000 nM

Clc1cnc(NC2=NCC3(CN4CCC3CC4)N2)cn1 (racemic)
Ratio IC50/EC50 [1]: 5.7
EC50 [2]: 990 nM
IC50 [3]: 5600 nM

O=C(Oc1ccc(Br)cc1)N1CCN2CCC1CC2 [SSR180711]
fold change (FC) [7]: 2.4
Activity [8]: Non-Toxic
fold change (FC) [9]: 3.9

c1ccc2nc(NC3=NCC4(CN5CCC4CC5)N3)cnc2c1 (racemic)
Ratio IC50/EC50 [1]: 2.9
EC50 [2]: 490 nM
IC50 [3]: 1400 nM

c1ccc2oc(NC3=NCC4(CN5CCC4CC5)N3)nc2c1 (racemic)
Ratio IC50/EC50 [1]: 0.49
EC50 [2]: 53 nM
IC50 [3]: 26 nM

c1ccc2c(NC3=NCC4(CN5CCC4CC5)N3)ncnc2c1 (racemic)
Ratio IC50/EC50 [1]: 27
EC50 [2]: 530 nM
IC50 [3]: 14500 nM

Clc1cnc(NC2=NCC3(CN4CCC3CC4)N2)nc1 (racemic)
Emax [4]: 11%
Ratio IC50/EC50 [1]: 2.1
EC50 [2]: 290 nM
Emax [5]: 44%
EC50 [6]: 1100 nM
IC50 [3]: 620 nM

CN1C(Nc2nc3ccc(Cl)nc3s2)=NCC12CN1CCC2CC1 (racemic)
Ratio IC50/EC50 [1]: 24
EC50 [2]: 550 nM
IC50 [3]: 13000 nM

COc1ccc2sc(NC3=NCC4(CN5CCC4CC5)N3)nc2c1 (racemic)
Ratio IC50/EC50 [1]: 0.068
EC50 [2]: 750 nM
IC50 [3]: 51 nM

Cc1ccc2nc(NC3=NCC4(CN5CCC4CC5)N3)oc2c1 (racemic)
Emax [4]: 16%
Ratio IC50/EC50 [1]: 210 to 250
EC50 [2]: 35 nM
Emax [5]: 58%
EC50 [6]: 500 nM
IC50 [3]: 7400 nM

CN1C(Nc2nc3ccccc3s2)=NCC12CN1CCC2CC1 (configuration not stated)
Emax [4]: 25%
Ratio IC50/EC50 [1]: 0.25
EC50 [2]: 170 nM
Emax [5]: 67%
EC50 [6]: 1200 nM
IC50 [3]: 43 nM

COc1ccc2nc(NC3=NCC4(CN5CCC4CC5)N3)sc2c1 (racemic)
Ratio IC50/EC50 [1]: 36
EC50 [2]: 880 nM
IC50 [3]: 32000 nM

Clc1ccc(NC2=NCC3(CN4CCC3CC4)N2)nc1 (racemic)
Ratio IC50/EC50 [1]: 0.72
EC50 [2]: 1200 nM
IC50 [3]: 860 nM

CCN1C(Nc2nc3ccc(OC)cc3s2)=NCC12CN1CCC2CC1 (racemic)
Ratio IC50/EC50 [1]: > 1
EC50 [2]: > 10000 nM
IC50 [3]: > 12000 nM

Clc1cccc2sc(NC3=NCC4(CN5CCC4CC5)N3)nc12 (racemic)
Ratio IC50/EC50 [1]: 0.32
EC50 [2]: 120 nM
IC50 [3]: 38 nM

Clc1ccc2nc(NC3=NCC4(CN5CCC4CC5)N3)sc2n1 (racemic)
Ratio IC50/EC50 [1]: 570
EC50 [2]: 56 nM
IC50 [3]: 32000 nM

c1ccc2sc(NC3=NCC4(CN5CCC4CC5)N3)nc2c1 (configuration not stated)
concentration at 2 h [10]: 58 nM
Kp at 2 h [11]: 4.1
fold change (FC) [12]: 1.2
concentration at 2 h [13]: 460 to 463 nM
Emax [4]: 29%
fold change (FC) [7]: 1.9
concentration at 2 h [14]: 43 nM
fold change (FC) [15]: 1.1
concentration at 2 h [16]: 524 nM
INH [17]: 240 nM
Kp at 2 h [18]: 4.8
fold change (FC) [19]: 1
Ratio IC50/EC50 [1]: 1
fold change (FC) [20]: 1.5
concentration at 2 h [21]: 1920 nM
EC50 [2]: 26 nM
concentration at 2 h [22]: 130 to 131 nM
Kp at 2 h [23]: 4.3
fold change (FC) [24]: 1.7
concentration at 2 h [25]: 12 nM
Emax [5]: 78%
EC50 [6]: 200 nM
Kp at 2 h [26]: 4
concentration at 2 h [27]: 184 nM
fold change (FC) [9]: 2.7
Activity [28]: Non-Toxic
IC50 [3]: 26 nM
fold change (FC) [29]: 1.5

Clc1ccc2c(NC3=NCC4(CN5CCC4CC5)N3)ncnn12 (configuration not stated)
Ratio IC50/EC50 [1]: 610
EC50 [2]: 62 nM
IC50 [3]: 38000 nM
